Drawing on ChEMBL document CHEMBL1154312, “Inhibition of ErbB2(Her2) expression with small molecule transcription factor mimics” (Bioorg Med Chem Lett, 2009), this text covers Kd, Activity and IC50 for 8 molecules.

Broadly, the Kd is the concentration at which binding is half-saturated. For orientation: IC50 means the point on the concentration scale where inhibition reaches its midpoint. A lower IC50 goes with inhibition by little substance.

The target of test [1] is Mediator of RNA polymerase II transcription subunit 23 (Homo sapiens). The test is described as follows: Inhibition of ESX-Med23 interaction assessed as binding affinity to Med23 (352-625) by fluorescence polarization.
Test [2] addresses T1, ETS-related transcription factor Elf-3/Vitamin D3 receptor-interacting protein (ESX/MED23) (Homo sapiens) (UniProt Q9ULK4+P78545). Nature of the test: Inhibition of ESX-Med23 interaction in human BT474 cells assessed as down regulation of ErbB2 expression after 24 hrs by Western blotting. Type of test: cell-based. The conditions noted are these: BT-474. In general terms: A western blot detects proteins with antibodies after separation by electrophoresis.

Test [3] deals with T1, ETS-related transcription factor Elf-3/Vitamin D3 receptor-interacting protein (ESX/MED23) (Homo sapiens). Nature of the test: Inhibition of ESX-Med23 interaction in human BT474 cells assessed as reduction in ErbB2 mRNA level after 6 hrs by qPCR relative to control. Type of test: cell-based. The conditions noted are these: BT-474. The gist of the method: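 BT-474 cells given compound in DMSO at 10 μM for 6 h; ErbB2 mRNA quantified by qPCR, normalized to GAPDH and expressed relative to DMSO; average of 16 experiments each in quadruplicate, s.e.m., Student's t-test.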

Test [4] has the same target. Nature of the test: Inhibition of ESX-Med23 interaction in human SK-BR-3 cells assessed as down regulation of ErbB2 expression by Western blotting. Type of test: cell-based. The gist of the method:
(§1)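 SkBr3 cells treated 6 h with compound in DMSO at 0.625–50 μM (comparator 10, 50 μM), DMSO control; ErbB2 protein level by Western blot.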

The test system of test [5] is SK-BR-3. The test is described as follows: Cytotoxicity against human SK-BR-3 cells after 24 hrs by WST-1 assay. Type of test: functional, cell-based. On the technique in general: Formazan colour is commonly taken as a measure of viable cells.
The subject of test [6] is MCF7. The test is described as follows: Cytotoxicity against human MCF7 cells after 24 hrs by WST-1 assay. Type of test: functional, cell-based. The conditions noted are these: MCF7, 24 h.
In test [7] the test system is CAL-27. The test is described as follows: Cytotoxicity against human CAL27 cells. It counts as functional, cell-based.
Test [8] concerns SCC-25. The test is described as follows: Cytotoxicity against human SCC25 cells. Type of test: functional, cell-based.
In test [9] the test system is SCC-15. Nature of the test: Cytotoxicity against human SCC15 cells. It counts as functional, cell-based.
Test [10] deals with T1, ETS-related transcription factor Elf-3/Vitamin D3 receptor-interacting protein (ESX/MED23) (Homo sapiens). The test is described as follows: Inhibition of ESX-Med23 interaction in human BT474 cells assessed as down regulation of ErbB2 expression up to 50 uM by Western blotting. To be noted: BT-474. It counts as cell-based.
The target is the same in test [11]. The test is described as follows: Inhibition of ESX-Med23 interaction in human SK-BR-3 cells assessed as down regulation of ErbB2 expression at 25 uM by Western blotting. Type of test: cell-based. The method, boiled down:
as §1

Each structure is given as a SMILES string. Active and inactive are the calls of the source. The calls are words filed in the database; no cut-off is given here.

T1 sequence (P78545 whole entry, looked up): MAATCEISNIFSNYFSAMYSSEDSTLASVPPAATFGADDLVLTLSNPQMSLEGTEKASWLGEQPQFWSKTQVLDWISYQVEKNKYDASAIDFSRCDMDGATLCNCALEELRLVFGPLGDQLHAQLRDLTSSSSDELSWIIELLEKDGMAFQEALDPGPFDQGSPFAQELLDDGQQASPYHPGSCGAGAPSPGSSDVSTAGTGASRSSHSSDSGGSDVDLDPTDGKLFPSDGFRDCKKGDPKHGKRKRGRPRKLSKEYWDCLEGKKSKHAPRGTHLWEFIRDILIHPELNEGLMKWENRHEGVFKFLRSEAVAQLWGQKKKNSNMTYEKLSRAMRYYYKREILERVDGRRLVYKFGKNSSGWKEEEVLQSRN
T1 sequence (Q9ULK4 whole entry, looked up): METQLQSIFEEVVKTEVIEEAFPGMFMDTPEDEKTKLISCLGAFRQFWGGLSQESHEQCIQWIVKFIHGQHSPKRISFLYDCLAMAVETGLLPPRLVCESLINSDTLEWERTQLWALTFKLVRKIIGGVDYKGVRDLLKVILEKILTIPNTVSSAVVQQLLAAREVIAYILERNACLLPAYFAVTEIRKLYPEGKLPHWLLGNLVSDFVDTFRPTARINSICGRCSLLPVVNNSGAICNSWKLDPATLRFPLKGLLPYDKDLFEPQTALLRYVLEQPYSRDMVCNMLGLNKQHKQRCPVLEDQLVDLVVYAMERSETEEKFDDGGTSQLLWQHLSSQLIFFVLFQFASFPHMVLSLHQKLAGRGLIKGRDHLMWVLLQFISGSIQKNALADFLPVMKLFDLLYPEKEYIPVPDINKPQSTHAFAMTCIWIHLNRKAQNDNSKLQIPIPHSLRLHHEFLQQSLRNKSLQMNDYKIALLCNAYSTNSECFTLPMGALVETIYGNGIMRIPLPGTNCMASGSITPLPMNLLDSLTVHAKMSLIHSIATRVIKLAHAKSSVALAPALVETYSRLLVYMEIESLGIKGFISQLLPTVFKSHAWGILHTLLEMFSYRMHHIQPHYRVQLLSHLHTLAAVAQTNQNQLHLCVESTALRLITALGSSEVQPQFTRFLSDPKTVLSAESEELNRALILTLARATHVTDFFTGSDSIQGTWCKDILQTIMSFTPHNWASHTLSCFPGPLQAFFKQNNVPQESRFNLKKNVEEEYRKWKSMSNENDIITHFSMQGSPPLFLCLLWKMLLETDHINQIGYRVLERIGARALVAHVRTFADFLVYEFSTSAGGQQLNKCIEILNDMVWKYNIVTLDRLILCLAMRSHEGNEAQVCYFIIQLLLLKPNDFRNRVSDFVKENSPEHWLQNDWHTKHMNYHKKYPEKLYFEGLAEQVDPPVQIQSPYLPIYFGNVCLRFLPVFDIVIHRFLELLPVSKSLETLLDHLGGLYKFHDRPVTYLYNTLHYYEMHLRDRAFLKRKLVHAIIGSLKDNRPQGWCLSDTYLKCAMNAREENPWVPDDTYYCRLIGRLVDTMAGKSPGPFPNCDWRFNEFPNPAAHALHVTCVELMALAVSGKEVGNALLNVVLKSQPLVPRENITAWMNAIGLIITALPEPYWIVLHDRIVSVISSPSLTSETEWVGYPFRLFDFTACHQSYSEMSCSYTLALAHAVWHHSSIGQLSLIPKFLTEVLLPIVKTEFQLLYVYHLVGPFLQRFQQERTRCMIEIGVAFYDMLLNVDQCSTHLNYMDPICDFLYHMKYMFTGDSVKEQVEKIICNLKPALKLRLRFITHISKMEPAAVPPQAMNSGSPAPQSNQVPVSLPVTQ

`CC(C)C[C@]1(CCO)C[C@H](CNC(=S)Nc2ccc(-c3c4ccc(=O)cc-4oc4cc(O)ccc34)c(C(=O)O)c2)ON1Cc1ccc2ccccc2c1`: in test [1], the Kd stood at 1 µM.
In the case of `CC(C)C[C@]1(CCO)C[C@H](CN=[N+]=[N-])ON1Cc1ccc(-c2ccccc2)cc1`, in test [2], the Activity result was “Dose-dependent effect”. Further, the result in test [3] and in test [4] was Active. The IC50 was 14 µM in test [5] (SK-BR-3, 24 h); 27 µM in test [6]; 21.8 µM in [7]; 19.8 µM in test [8]; 19.2 µM in test [9].
Regarding `CC(C)C[C@]1(CCO)C[C@H](CNC(=S)Nc2ccc(-c3c4ccc(=O)cc-4oc4cc(O)ccc34)c(C(=O)O)c2)ON1Cc1ccccc1`, the Kd in test [1] was 5.9 µM.
Take `CC(C)C[C@]1(CCO)C[C@H](CNC(=S)Nc2ccc(-c3c4ccc(=O)cc-4oc4cc(O)ccc34)c(C(=O)O)c2)ON1Cc1ccc(C(F)(F)F)cc1`: in test [1], the Kd stood at 0.59 µM.
On to `CC(C)C[C@]1(CCO)C[C@H](CN=[N+]=[N-])ON1Cc1ccccc1`, for which the result in test [10] and in test [5] was inactive. Also, in [11], the result was Active.
For `CC(C)C[C@]1(CCO)C[C@H](CN=[N+]=[N-])ON1Cc1ccc(C(F)(F)F)cc1`, the Activity result in test [2] was “Dose-dependent effect”.
The same measure, in the same setting: under `CC(C)C[C@]1(CCO)C[C@H](CN=[N+]=[N-])ON1Cc1ccc2ccccc2c1` stands “Dose-dependent effect”.
`CC(C)C[C@]1(CCO)C[C@H](CNC(=S)Nc2ccc(-c3c4ccc(=O)cc-4oc4cc(O)ccc34)c(C(=O)O)c2)ON1Cc1ccc(-c2ccccc2)cc1`: the Kd in [1] was 0.62 µM.
